# Measured values as given in ChEMBL document CHEMBL1221182, “Functional characterization of IRESes by an inhibitor of the RNA helicase eIF4A” (Nat Chem Biol, 2006).
# Molecular target: Eukaryotic initiation factor 4A-I (Mus musculus, UniProt P60843)
# Assay: Inhibition of eIF4A-mediated cap-dependent protein synthesis in FF-HCV-Ren mRNA transfected Swiss mouse Krebs2 cell extract by [35S]methionine metabolic labeling study
# How it was run: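 Cell-free translation in Krebs-2 extracts programmed with capped bicistronic FF-HCV-Ren transcript: cap-dependent firefly cistron, HCV IRES-driven renilla cistron. Final mRNA 5 µg ml⁻¹, K⁺ 100 mM, compound titrated. Controls carry a matched final DMSO level. Products labeled with [³⁵S]methionine, separated by 10% SDS-PAGE, and autoradiographed. Luciferase activities are read by luminometer and expressed relative to vehicle reactions.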
# Eukaryotic initiation factor 4A-I, sequence (P60843 whole entry): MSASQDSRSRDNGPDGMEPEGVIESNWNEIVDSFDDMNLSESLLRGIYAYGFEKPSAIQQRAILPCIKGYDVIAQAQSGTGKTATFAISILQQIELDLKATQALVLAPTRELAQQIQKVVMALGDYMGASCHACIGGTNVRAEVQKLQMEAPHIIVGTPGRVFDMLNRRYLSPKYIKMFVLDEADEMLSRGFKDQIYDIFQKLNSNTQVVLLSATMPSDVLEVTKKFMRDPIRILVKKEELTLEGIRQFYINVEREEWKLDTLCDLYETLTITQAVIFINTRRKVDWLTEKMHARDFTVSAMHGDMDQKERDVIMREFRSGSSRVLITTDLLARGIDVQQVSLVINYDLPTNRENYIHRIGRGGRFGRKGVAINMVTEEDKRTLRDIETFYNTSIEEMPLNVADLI
row,Compound,IC50 [µM]
1,C[C@H]1C[C@]2(O[C@H]3C[C@H]4[C@@H]5CC[C@H]6C[C@H](O)[C@H](O)C[C@]6(C)[C@H]5[C@@H](O)C[C@]4(C)[C@H]3[C@@]2(C)O)OC1(C)C,19
2,C[C@H]1C[C@@]2(O[C@H]3C[C@H]4[C@@H]5CC[C@H]6C[C@H](O)[C@H](O)C[C@]6(C)[C@H]5[C@@H](O)C[C@]4(C)[C@H]3[C@@]2(C)O)OC1(C)C,1.7
3,C[C@H]1C[C@@]2(O[C@H]3C[C@H]4[C@@H]5CC[C@H]6C[C@H](O)[C@H](OC(=O)CCCC(=O)O)C[C@]6(C)[C@H]5[C@@H](O)C[C@]4(C)[C@H]3[C@@]2(C)O)OC1(C)C,2.6
4,C[C@H]1C[C@]2(O[C@H]3C[C@H]4[C@@H]5CC[C@H]6C[C@H](O)[C@H](OC(=O)CCCC(=O)O)C[C@]6(C)[C@H]5[C@@H](O)C[C@]4(C)[C@H]3[C@@]2(C)O)OC1(C)C,35
5,C[C@H]1C[C@@]2(O[C@H]3C[C@H]4[C@@H]5CC[C@H]6C[C@H](O)CC[C@]6(C)[C@H]5C(=O)C[C@]4(C)[C@H]3[C@@]2(C)O)OC1(C)C,9
6,C[C@H]1C[C@]2(O[C@H]3C[C@H]4[C@@H]5CC[C@H]6C[C@H](O)CC[C@]6(C)[C@H]5[C@@H](O)C[C@]4(C)[C@H]3[C@@]2(C)O)OC1(C)C [EPIHIPPURISTANOL],> 100
7,CC(=O)O[C@@H]1C[C@@]2(C)[C@@H](CC[C@@H]3[C@@H]2[C@@H](O)C[C@@]2(C)[C@H]3C[C@@H]3O[C@]4(C[C@H](C)C(C)(C)O4)[C@](C)(O)[C@@H]32)C[C@@H]1O [EPIHIPPURIN 1],> 100
8,C[C@H]1C[C@@]2(O[C@H]3C[C@H]4[C@@H]5CC[C@H]6CC(=O)CC[C@]6(C)[C@H]5C(=O)C[C@]4(C)[C@H]3[C@@]2(C)O)OC1(C)C,52
9,C[C@H]1C[C@]2(O[C@H]3C[C@H]4[C@@H]5CC[C@H]6CC(=O)CC[C@]6(C)[C@H]5C(=O)C[C@]4(C)[C@H]3[C@@]2(C)O)OC1(C)C,> 100
10,CC(=O)O[C@@H]1CC[C@@]2(C)[C@@H](CC[C@@H]3[C@@H]2[C@@H](OC(C)=O)C[C@@]2(C)[C@H]3C[C@@H]3O[C@@]4(C[C@H](C)C(C)(C)O4)[C@](C)(O)[C@@H]32)C1,64
